This note sets out measurements from ChEMBL document CHEMBL1955823, “Imidazo[1,2-a]pyrazines as novel PI3K inhibitors” (Bioorg Med Chem Lett, 2012).

Bounds are passed on as bounds.

In data set [1] the target is T1, PI3-kinase p110-alpha/p85-alpha (Homo sapiens, UniProt P42336). Nature of the data set: Inhibition of PI3K p110alpha/p85alpha. In kind it is protein-complex assay. In a few lines:
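Biochemical kinase assay following the kit manufacturer's protocol with a modified kinase buffer (50 mM HEPES pH 7.5, 3 mM MgCl2, 100 mM NaCl, 1 mM EGTA, 0.04% CHAPS, 2 mM TCEP, 0.01 mg/ml BGG); 10 nM enzyme; ATP 50 µM; values are averages of two independent experiments, each in duplicate.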

Data set [2] concerns the target T1, PI3-kinase p110-alpha/p85-alpha. Nature of the data set: Inhibition of PI3K p110alpha/p85alpha-mediated AKT1 phosphorylation at Ser473 in human U2OS cells. The class given is cell-based. An outline of the steps:
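Endogenous phospho-Akt1 (Ser473) measured in U2OS osteosarcoma cells kept in 0.1% FBS and then serum-stimulated; read-out by cell-based ELISA with femto chemiluminescent substrate.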

For another data set, the target named is T2, CYP1A2 (Homo sapiens, UniProt P05177).
T2 sequence (P05177 whole entry): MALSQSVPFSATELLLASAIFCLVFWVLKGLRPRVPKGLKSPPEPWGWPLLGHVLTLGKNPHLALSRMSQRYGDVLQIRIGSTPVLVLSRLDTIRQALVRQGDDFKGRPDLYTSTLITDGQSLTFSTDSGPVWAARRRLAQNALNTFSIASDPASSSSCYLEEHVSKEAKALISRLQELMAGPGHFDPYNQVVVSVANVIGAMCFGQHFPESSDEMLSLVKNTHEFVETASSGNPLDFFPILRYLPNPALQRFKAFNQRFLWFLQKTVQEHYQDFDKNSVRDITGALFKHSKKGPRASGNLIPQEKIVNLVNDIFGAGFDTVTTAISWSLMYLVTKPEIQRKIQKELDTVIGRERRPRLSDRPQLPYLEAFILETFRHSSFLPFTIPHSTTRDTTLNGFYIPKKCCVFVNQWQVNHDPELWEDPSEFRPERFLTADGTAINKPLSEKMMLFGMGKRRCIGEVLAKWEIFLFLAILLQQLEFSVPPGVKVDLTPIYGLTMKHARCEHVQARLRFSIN
Nature of the data set: Inhibition of CYP1A2 at 10 uM. The class given is ADME. In a few lines: (§1)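 CYP isoform panel (1A2, 2C9, 2C19, 2D6, 3A4); percent inhibition recorded at 10 µM test compound; run in duplicate by an outside contractor.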

The nature of data set [3]: Metabolic stability in mouse liver microsomes assessed as compound remaining at 1 uM after 30 mins. On the technique in general: Microsomes from liver hold many membrane-bound enzymes, among them those of drug oxidation.
The target in a further data set is CYP3A4 (Homo sapiens, UniProt P08684). Nature of the data set: Inhibition of CYP3A4 at 10 uM. In kind it is ADME. In a few lines: as §1
Chain of CYP3A4 (P08684 whole entry): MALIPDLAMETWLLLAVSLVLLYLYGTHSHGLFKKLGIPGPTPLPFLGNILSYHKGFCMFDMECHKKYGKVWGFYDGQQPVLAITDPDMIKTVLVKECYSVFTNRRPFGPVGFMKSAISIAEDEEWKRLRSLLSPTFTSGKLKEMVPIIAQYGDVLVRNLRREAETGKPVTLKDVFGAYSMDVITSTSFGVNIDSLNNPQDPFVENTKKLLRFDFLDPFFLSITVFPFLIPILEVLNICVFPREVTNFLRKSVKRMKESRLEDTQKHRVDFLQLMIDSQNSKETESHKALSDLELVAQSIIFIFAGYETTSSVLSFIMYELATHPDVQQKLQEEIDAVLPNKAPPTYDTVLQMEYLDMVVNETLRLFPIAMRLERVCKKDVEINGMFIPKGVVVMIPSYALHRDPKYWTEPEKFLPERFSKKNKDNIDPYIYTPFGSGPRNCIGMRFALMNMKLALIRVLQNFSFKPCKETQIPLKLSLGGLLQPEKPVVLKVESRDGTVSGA
Another data set concerns the target CYP2C9 (Homo sapiens, UniProt P11712). Nature of the data set: Inhibition of CYP2C9 at 10 uM. In kind it is ADME. In a few lines:
as §1

The next data set deals with CYP2C19 (Homo sapiens, UniProt P33261). Description: Inhibition of CYP2C19 at 10 uM. In kind it is ADME. An outline of the steps:
as §1

Data set [4] is described as follows: Metabolic stability in human liver microsomes assessed as compound remaining at 1 uM after 30 mins.
The target in the next data set is CYP2D6 (Homo sapiens, UniProt P10635). Description: Inhibition of CYP2D6 at 10 uM. The class given is ADME. In a few lines:
as §1

T1 sequence (P27986 whole entry): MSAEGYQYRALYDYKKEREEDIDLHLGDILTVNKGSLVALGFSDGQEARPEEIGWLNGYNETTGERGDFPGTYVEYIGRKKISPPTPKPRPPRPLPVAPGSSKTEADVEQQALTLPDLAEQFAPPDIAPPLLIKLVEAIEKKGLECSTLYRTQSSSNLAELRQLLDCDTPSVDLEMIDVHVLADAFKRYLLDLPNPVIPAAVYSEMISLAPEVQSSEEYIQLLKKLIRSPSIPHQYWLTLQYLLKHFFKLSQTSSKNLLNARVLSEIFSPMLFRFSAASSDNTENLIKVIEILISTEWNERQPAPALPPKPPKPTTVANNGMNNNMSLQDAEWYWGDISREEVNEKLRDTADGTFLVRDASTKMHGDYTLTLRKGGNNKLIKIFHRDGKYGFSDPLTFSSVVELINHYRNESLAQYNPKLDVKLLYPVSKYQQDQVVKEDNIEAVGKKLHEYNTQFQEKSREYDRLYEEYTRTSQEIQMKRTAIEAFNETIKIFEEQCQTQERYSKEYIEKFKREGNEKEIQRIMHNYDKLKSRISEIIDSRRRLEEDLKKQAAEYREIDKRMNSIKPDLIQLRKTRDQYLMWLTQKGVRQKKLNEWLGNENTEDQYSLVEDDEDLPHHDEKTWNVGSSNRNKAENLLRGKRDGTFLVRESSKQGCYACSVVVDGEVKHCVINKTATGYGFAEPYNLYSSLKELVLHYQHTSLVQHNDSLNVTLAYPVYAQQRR
T1 sequence (P42336 whole entry): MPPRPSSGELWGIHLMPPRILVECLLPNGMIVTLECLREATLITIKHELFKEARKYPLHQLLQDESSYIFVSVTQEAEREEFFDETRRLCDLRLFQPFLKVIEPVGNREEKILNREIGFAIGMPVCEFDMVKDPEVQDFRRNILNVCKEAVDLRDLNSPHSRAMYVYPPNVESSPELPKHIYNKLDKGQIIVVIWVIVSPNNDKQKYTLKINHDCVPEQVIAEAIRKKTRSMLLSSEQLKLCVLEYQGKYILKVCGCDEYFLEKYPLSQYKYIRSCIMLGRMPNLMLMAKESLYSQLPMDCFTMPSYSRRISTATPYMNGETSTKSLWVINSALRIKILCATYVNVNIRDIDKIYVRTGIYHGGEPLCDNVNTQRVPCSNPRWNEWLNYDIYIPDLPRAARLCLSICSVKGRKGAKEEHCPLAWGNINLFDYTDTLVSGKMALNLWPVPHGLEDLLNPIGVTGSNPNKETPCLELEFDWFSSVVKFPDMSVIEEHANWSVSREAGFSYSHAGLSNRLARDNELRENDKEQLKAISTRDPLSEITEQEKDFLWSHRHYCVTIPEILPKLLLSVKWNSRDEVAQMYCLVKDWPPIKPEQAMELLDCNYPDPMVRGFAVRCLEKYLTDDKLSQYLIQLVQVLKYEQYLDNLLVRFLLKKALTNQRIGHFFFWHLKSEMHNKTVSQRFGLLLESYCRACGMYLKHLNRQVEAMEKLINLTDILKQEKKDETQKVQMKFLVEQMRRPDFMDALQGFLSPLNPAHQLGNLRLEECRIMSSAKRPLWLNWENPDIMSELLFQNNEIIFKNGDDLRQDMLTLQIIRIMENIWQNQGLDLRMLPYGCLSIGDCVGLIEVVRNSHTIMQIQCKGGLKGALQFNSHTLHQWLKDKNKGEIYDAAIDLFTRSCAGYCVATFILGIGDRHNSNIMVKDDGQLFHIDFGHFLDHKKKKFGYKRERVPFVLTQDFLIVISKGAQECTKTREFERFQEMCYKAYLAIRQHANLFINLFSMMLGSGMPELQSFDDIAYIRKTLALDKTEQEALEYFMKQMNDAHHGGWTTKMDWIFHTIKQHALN
Chain of CYP2D6 (P10635 whole entry): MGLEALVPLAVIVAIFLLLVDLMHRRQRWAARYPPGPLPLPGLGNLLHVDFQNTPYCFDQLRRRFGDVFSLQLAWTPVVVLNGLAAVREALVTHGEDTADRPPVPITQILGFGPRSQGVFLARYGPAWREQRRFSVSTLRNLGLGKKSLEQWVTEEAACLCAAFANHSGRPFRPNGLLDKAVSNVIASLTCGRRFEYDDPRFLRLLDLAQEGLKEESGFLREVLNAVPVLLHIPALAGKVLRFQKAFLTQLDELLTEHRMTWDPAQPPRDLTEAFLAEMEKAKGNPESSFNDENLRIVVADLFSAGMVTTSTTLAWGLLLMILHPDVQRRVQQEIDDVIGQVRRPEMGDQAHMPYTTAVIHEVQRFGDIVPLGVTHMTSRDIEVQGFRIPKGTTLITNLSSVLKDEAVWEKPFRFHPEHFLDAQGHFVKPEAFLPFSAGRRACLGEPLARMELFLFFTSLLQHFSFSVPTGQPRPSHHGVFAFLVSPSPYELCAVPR
Chain of CYP2C19 (P33261 whole entry): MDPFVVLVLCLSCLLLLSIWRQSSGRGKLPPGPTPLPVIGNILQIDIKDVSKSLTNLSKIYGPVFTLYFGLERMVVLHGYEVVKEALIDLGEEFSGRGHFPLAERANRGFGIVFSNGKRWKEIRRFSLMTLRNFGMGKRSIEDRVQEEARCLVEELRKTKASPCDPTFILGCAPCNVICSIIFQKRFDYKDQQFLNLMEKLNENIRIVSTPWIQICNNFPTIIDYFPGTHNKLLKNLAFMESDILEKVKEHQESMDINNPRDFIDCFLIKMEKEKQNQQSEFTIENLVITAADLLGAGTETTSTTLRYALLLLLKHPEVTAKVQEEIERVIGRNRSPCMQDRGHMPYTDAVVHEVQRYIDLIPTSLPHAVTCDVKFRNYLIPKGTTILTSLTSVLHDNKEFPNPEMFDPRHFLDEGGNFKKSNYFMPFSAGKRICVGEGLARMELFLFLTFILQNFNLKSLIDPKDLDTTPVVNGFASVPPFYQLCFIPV
Chain of CYP2C9 (P11712 whole entry): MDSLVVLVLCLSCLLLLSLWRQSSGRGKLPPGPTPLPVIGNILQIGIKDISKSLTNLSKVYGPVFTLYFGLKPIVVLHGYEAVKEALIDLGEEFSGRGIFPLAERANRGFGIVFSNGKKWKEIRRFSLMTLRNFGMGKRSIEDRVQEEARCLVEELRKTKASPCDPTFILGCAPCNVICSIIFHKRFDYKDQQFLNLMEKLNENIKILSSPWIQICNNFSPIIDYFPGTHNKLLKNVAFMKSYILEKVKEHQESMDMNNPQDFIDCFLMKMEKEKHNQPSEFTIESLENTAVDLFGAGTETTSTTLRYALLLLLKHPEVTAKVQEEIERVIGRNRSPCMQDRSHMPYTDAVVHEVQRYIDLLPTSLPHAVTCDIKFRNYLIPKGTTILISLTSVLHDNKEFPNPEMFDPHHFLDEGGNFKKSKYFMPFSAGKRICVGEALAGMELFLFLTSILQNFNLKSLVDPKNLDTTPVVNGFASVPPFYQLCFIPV

`Oc1cccc(-c2cn3ccnc3c(N3CCOCC3)n2)c1` had an IC50 in data set [1] of 197 nM.
The same measure, in the same setting: under `CS(=O)(=O)N1CCN(c2cnc3c(N4CCOCC4)nc(-c4cccc(O)c4)cn23)CC1` stands 526 nM.
The compound `CCNC(=O)c1cn2cc(-c3cccc4[nH]ncc34)nc(N3CCOCC3)c2n1` gave an EC50 in [2] of 713 nM.
For `Oc1cccc(-c2cn3c(N4CCNCC4)cnc3c(N3CCOCC3)n2)c1`, in [1], the midpoint of inhibition, the IC50, lay at 897 nM.
Same read-out and setting: under `CN1CCN(Cc2cn3cc(-c4cccc(O)c4)nc(N4CCOCC4)c3n2)CC1` stands 2750 nM.
In data set [2], `CN(C)CCNC(=O)c1cn2cc(-c3cccc4[nH]ncc34)nc(N3CCOCC3)c2n1` showed an EC50 of 976 nM. In addition, inhibition in data set [1] was half-maximal at 35 nM (IC50).
As for `COCCNC(=O)c1cn2cc(-c3cccc4[nH]ncc34)nc(N3CCOCC3)c2n1`, the inhibition at 10 µM against CYP1A2, on CYP3A4, on CYP2C9, against CYP2C19 and against CYP2D6 was below 25% throughout. Besides, the share remaining at 0.5 h, 1 µM is 62% in data set [3] and 75% in data set [4]. The same compound gave a concentration for a half-maximal effect (EC50) in [2] of 200 nM. In [1], it took 50 nM to reach half-maximal inhibition (IC50).
On to `CN1CCN(c2cnc3c(N4CCOCC4)nc(-c4cccc(O)c4)cn23)CC1`, for which, in [1], half-maximal inhibition (IC50) was put at 512 nM.
For `CS(=O)(=O)N1CCN(Cc2cc3nc(-c4cccc5[nH]ncc45)nc(N4CCOCC4)c3s2)CC1` [PICTILISIB], the inhibition at 10 µM on CYP1A2, on CYP3A4, against CYP2C9, on CYP2C19 and at CYP2D6 was below 25% each time.
On to `NC(=O)c1cn2cc(-c3cccc4[nH]ncc34)nc(N3CCOCC3)c2n1`, for which the EC50 in data set [2] is 138 nM. In addition, in [1], the IC50 was found to be 107 nM.

The term IC50 denotes the point on the concentration scale where inhibition reaches its midpoint. What is called EC50 is the concentration needed to bring the measured effect to its halfway point. High values mean weaker potency, low ones greater potency. The term inhibition denotes the change of the read-out against control, counted positive when it falls. High values mean strong suppression, low ones little suppression. As a reminder, the fraction remaining is what is left of the initial amount, in per cent.
